Legend:
Rattus norvegicus [1] = assay: Biodistribution in thyroid 24 hours after iv injection in walker tumor bearing rat; assay type: ADME, organism-based, Thyroid gland; details: in vivo
Outline: (§1)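 Female Sprague–Dawley rats (200–250 g) were inoculated in the right hind limb with 5.0 × 10⁶ Walker 256 cells in saline and used 6–10 days later, when tumors averaged 10 g. The radioiodinated agent, in 2–3% Tween-20/saline after ethanol removal, was given as 5–10 μCi in 0.5 mL by tail vein to anesthetized rats. Tissues were dissected, weighed and counted with decay correction. Values are % ID/g, mean ± SEM, n = 3.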

Rattus norvegicus [2] = assay: Biodistribution in thyroid 48 hours after iv injection in walker tumor bearing rat; assay type: ADME, organism-based, Thyroid gland; details: in vivo; outline: as §1
Rattus norvegicus [3] = assay: Biodistribution in tumor 24 hours after iv injection in walker tumor bearing rat; assay type: ADME, organism-based; details: in vivo; outline: as §1
Rattus norvegicus [4] = assay: Biodistribution in tumor 48 hours after iv injection in walker tumor bearing rat; assay type: ADME, organism-based; details: in vivo; outline: as §1
Rattus norvegicus [5] = assay: Ratio of the biodistribution in tumor to blood 24 hours after iv injection in walker tumor bearing rat; assay type: ADME, organism-based; details: tumour
Outline: (§2)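 Walker 256 tumor-bearing female Sprague–Dawley rats were given 5–10 μCi of radioiodinated agent in Tween-20/saline iv by tail vein (n = 3 per time point). After dissection and decay-corrected counting, tumor % ID/g was divided by blood or liver % ID/g.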

Rattus norvegicus [6] = assay: Ratio of the biodistribution in tumor to blood 48 hours after iv injection in walker tumor bearing rat; assay type: ADME, organism-based; details: in vivo; outline: as §2
Rattus norvegicus [7] = assay: Ratio of the biodistribution in tumor to liver 48 hours after iv injection in walker tumor bearing rat; assay type: ADME, organism-based; details: in vivo; outline: as §2
Rattus norvegicus [8] = assay: Biodistribution in blood 24 hours after iv injection in walker tumor bearing rat; assay type: ADME, organism-based; details: in vivo; outline: as §1
Rattus norvegicus [9] = assay: Biodistribution in blood 48 hours after iv injection in walker tumor bearing rat; assay type: ADME, organism-based; details: in vivo; outline: as §1
Rattus norvegicus [10] = assay: Biodistribution in duodenum 48 hours after iv injection in walker tumor bearing rat; assay type: ADME, organism-based; details: in vivo; outline: as §1
Rattus norvegicus [11] = assay: Biodistribution in injected site 24 hours after iv injection in walker tumor bearing rat; assay type: ADME, organism-based; details: in vivo; outline: as §1
Rattus norvegicus [12] = assay: Biodistribution in injected site 48 hours after iv injection in walker tumor bearing rat; assay type: ADME, organism-based; details: in vivo; outline: as §1
Rattus norvegicus [13] = assay: Biodistribution in kidney 24 hours after iv injection in walker tumor bearing rat; assay type: ADME, organism-based; details: in vivo; outline: as §1
Rattus norvegicus [14] = assay: Biodistribution in kidney 48 hours after iv injection in walker tumor bearing rat; assay type: ADME, organism-based; details: in vivo; outline: as §1
Rattus norvegicus [15] = assay: Biodistribution in liver 24 hours after iv injection in walker tumor bearing rat; assay type: ADME, organism-based; details: in vivo; outline: as §1
Rattus norvegicus [16] = assay: Biodistribution in liver 48 hours after iv injection in walker tumor bearing rat; assay type: ADME, organism-based; details: in vivo; outline: as §1
Rattus norvegicus [17] = assay: Biodistribution in lung 24 hours after iv injection in walker tumor bearing rat; assay type: ADME, organism-based; details: in vivo; outline: as §1
Rattus norvegicus [18] = assay: Biodistribution in lung 48 hours after iv injection in walker tumor bearing rat; assay type: ADME, organism-based; details: in vivo; outline: as §1
Rattus norvegicus [19] = assay: Biodistribution in muscle 24 hours after iv injection in walker tumor bearing rat; assay type: ADME, organism-based, Muscle tissue; details: in vivo; outline: as §1
Rattus norvegicus [20] = assay: Biodistribution in muscle 48 hours after iv injection in walker tumor bearing rat; assay type: ADME, organism-based, Muscle tissue; details: in vivo; outline: as §1
Rattus norvegicus [21] = assay: Biodistribution in ovary 24 hours after iv injection in walker tumor bearing rat; assay type: ADME, organism-based, Female gonad; details: in vivo; outline: as §1
Rattus norvegicus [22] = assay: Biodistribution in ovary 48 hours after iv injection in walker tumor bearing rat; assay type: ADME, organism-based, Female gonad; details: in vivo; outline: as §1
Rattus norvegicus [23] = assay: Biodistribution in plasma 24 hours after iv injection in walker tumor bearing rat; assay type: ADME, organism-based; details: in vivo; outline: as §1
Rattus norvegicus [24] = assay: Biodistribution in plasma 48 hours after iv injection in walker tumor bearing rat; assay type: ADME, organism-based; details: in vivo; outline: as §1
Rattus norvegicus [25] = assay: Biodistribution in spleen 24 hours after iv injection in walker tumor bearing rat; assay type: ADME, organism-based; details: in vivo; outline: as §1
Rattus norvegicus [26] = assay: Biodistribution in spleen 48 hours after iv injection in walker tumor bearing rat; assay type: ADME, organism-based; details: in vivo; outline: as §1
Rattus norvegicus [27] = assay: Ratio of the biodistribution in tumor to liver 24 hours after iv injection in walker tumor bearing rat; assay type: ADME, organism-based; details: in vivo; outline: as §2
Rattus norvegicus [28] = assay: Biodistribution in duodenum 24 hours after iv injection in walker tumor bearing rat; assay type: ADME, organism-based; details: in vivo; outline: as §1

| Compound | ID/g (Rattus norvegicus [1]) [%] | ID/g (Rattus norvegicus [2]) [%] | ID/g (Rattus norvegicus [3]) [%] | ID/g (Rattus norvegicus [4]) [%] | ID/g (Rattus norvegicus [5]) | ID/g (Rattus norvegicus [6]) | ID/g (Rattus norvegicus [7]) | ID/g (Rattus norvegicus [8]) [%] | ID/g (Rattus norvegicus [9]) [%] | ID/g (Rattus norvegicus [10]) [%] | ID/g (Rattus norvegicus [11]) [%] | ID/g (Rattus norvegicus [12]) [%] | ID/g (Rattus norvegicus [13]) [%] | ID/g (Rattus norvegicus [14]) [%] | ID/g (Rattus norvegicus [15]) [%] | ID/g (Rattus norvegicus [16]) [%] | ID/g (Rattus norvegicus [17]) [%] | ID/g (Rattus norvegicus [18]) [%] | ID/g (Rattus norvegicus [19]) [%] | ID/g (Rattus norvegicus [20]) [%] | other results |
| --- | --- | --- | --- | --- | --- | --- | --- | --- | --- | --- | --- | --- | --- | --- | --- | --- | --- | --- | --- | --- | --- |
| CO[C@@H](COCCCCCCCCCCCCc1cccc(I)c1)COP(=O)([O-])OCC[N+](C)(C)C | 10.33 | 13.69 | 0.78 | 0.45 | 11.1 | 15 | 2 | 0.07 | 0.03 | 0.23 | 0.26 | 0.24 | 0.37 | 0.16 | 0.53 | 0.23 | 0.35 | 0.14 | 0.05 | 0.02 | ID/g (Rattus norvegicus [21]): 0.31%; ID/g (Rattus norvegicus [22]): 0.14%; ID/g (Rattus norvegicus [23]): 0.06%; ID/g (Rattus norvegicus [24]): 0.03%; ID/g (Rattus norvegicus [25]): 0.43%; ID/g (Rattus norvegicus [26]): 0.1%; ID/g (Rattus norvegicus [27]): 1.5; ID/g (Rattus norvegicus [28]): 1.04% |
| COC(COCCCCCCCCCCCCc1cccc(I)c1)COP(=O)([O-])OCC[N+](C)(C)C (racemic) | 47.22 | 24.44 | 0.85 | 0.56 | 12.1 | 11.2 | 1.6 | 0.07 | 0.05 | 0.44 | 0.24 | 0.17 | 0.46 | 0.24 | 0.81 | 0.35 | 0.34 | 0.2 | 0.04 | 0.03 | ID/g (Rattus norvegicus [21]): 0.37%; ID/g (Rattus norvegicus [22]): 0.27%; ID/g (Rattus norvegicus [23]): 0.1%; ID/g (Rattus norvegicus [24]): 0.05%; ID/g (Rattus norvegicus [25]): 0.42%; ID/g (Rattus norvegicus [26]): 0.17%; ID/g (Rattus norvegicus [27]): 1.1; ID/g (Rattus norvegicus [28]): 1.12% |
| CO[C@H](COCCCCCCCCCCCCc1cccc(I)c1)COP(=O)([O-])OCC[N+](C)(C)C | 23.81 | 24.11 | 0.55 | 0.43 | 11 | 14.3 | 1.7 | 0.05 | 0.03 | 0.34 | 0.23 | 0.25 | 0.33 | 0.2 | 0.52 | 0.25 | 0.29 | 0.14 | 0.04 | 0.02 | ID/g (Rattus norvegicus [21]): 0.28%; ID/g (Rattus norvegicus [22]): 0.14%; ID/g (Rattus norvegicus [23]): 0.06%; ID/g (Rattus norvegicus [24]): 0.03%; ID/g (Rattus norvegicus [25]): 0.37%; ID/g (Rattus norvegicus [26]): 0.1%; ID/g (Rattus norvegicus [27]): 1.1; ID/g (Rattus norvegicus [28]): 0.73% |
